Experimental data: PMC4161153 (Journal of Medicinal Chemistry, 2014)

Key:
[1] = Chemical stability of the free base; type: physicochemical; conditions: rapid formation of overoxidized 3-ol derivative 5 via autoxidation
[2] = biological target: T1, human TLR8 (Homo sapiens, UniProt Q9NR97); test: Human TLR8-specific reporter gene assay; type: cell-based; conditions: HEK293 cells, NF-κB induction
T1 sequence (Q9NR97 27-1041): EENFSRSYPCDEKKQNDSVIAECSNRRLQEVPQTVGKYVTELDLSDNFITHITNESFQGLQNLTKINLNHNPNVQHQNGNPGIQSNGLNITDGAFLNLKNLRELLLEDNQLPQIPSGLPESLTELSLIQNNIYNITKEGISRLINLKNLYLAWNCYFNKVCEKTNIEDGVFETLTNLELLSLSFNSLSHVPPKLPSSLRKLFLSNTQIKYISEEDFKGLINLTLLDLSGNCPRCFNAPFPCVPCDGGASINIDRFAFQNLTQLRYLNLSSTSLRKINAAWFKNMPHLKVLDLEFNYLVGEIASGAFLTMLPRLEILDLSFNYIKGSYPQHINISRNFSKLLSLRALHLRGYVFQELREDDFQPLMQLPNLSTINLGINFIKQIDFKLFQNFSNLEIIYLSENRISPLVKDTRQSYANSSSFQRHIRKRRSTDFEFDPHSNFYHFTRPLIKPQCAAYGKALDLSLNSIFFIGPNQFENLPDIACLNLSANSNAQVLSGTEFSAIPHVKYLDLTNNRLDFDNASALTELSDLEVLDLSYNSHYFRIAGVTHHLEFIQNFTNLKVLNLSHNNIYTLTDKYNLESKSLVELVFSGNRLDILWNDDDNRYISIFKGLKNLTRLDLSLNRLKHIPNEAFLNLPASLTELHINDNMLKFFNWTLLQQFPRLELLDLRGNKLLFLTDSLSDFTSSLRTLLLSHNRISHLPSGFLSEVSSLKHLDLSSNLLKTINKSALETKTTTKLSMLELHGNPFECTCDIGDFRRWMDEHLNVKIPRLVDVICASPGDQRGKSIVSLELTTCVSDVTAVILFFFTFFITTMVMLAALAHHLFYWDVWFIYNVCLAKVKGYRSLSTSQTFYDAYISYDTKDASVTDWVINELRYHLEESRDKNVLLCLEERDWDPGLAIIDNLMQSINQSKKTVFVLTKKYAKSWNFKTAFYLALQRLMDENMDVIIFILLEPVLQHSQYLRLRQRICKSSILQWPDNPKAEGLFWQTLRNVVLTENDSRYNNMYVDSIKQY

[3] = tested on: natural killer lymphocytes; test: CD69 upregulation by flow cytometry in whole human blood; type: cell-based; conditions: overnight 37 °C, CD3–CD56+ cells, Figure 4
Summary of the method: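 Heparin-anticoagulated whole blood from healthy volunteers was incubated overnight at 37 °C with graded concentrations of test compound, a TLR7-agonist reference or medium. Cells were stained for 30 min at 37 °C in the dark with CD3-PE, CD56-APC and CD69-PE-Cy7. Erythrocytes were lysed and leukocytes fixed in one step. CD69 was read on CD3⁻CD56⁺ NK cells from 100,000 gated events.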

| Structure (SMILES) | hTLR8 Agonistic Activity (EC50) [2] | further results |
| --- | --- | --- |
| CCCCC1C(N)=Nc2ccccc21.Cl (stereo not drawn) [Compound 4] | – | Stability of the compound (free base) [1]: exceedingly unstable |
| Nc1nc2ccccc2n1Cc1ccccc1 [Compound 8d, 1-Benzyl-1H-benzo[d]imidazol-2-amine] | neither 8d nor 8f were active | – |
| NCc1cccc(Cn2c(N)nc3ccccc32)c1 [Compound 8f, 1-(3-(Aminomethyl)benzyl)-1H-benzo[d]imidazol-2-amine] | neither 8d nor 8f were active | – |
| CCCCOC(=O)n1c(N)nc2ccccc21 [Compound 9, Butyl 2-amino-1H-benzo[d]imidazole-1-carboxylate] | completely abrogated activity | – |
| CCCCCn1c(NC(C)=O)nc2ccccc21 [Compound 10, N-(1-Pentyl-1H-benzo[d]imidazol-2-yl)acetamide] | completely abrogated activity | – |
| CCCCCn1c(N)nc2c(C)cccc21 [Compound 31a, 4-Methyl-1-pentyl-1H-benzo[d]imidazol-2-amine] | – | CD69 upregulation in NK lymphocytes [3]: complete absence of CD69 upregulation |
| CCCCCn1c(N)nc2c(-c3ccccc3)cccc21 [Compound 31l, 1-Pentyl-4-phenyl-1H-benzo[d]imidazol-2-amine] | abrogated activity | – |
| CCCCCn1c(N)nc2c(Cc3ccccc3)cccc21 [Compound 31m, 4-Benzyl-1-pentyl-1H-benzo[d]imidazol-2-amine] | abrogated activity | – |
| CCCCCn1c(N)nc2c(OCc3ccccc3)cccc21 [Compound 35, 4-Benzyloxy-1-pentyl-1H-benzoimidazol-2-ylamine] | abrogated activity | – |
